pIC50: −log10 of the molar value.
How the values were obtained:
[1] = test system: Rattus norvegicus; test: Diuretic activity in Sprague-Dawley rat at 0.3 mg/kg via oral gavage administered 30 mins prior to void induction by loading saline measured upto 4 hrs relative to vehicle treated control; format: functional
Summary of the method: (§1)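 Acute rat diuresis model in male-unspecified Sprague-Dawley rats, single oral dose, urine collected over 4 h. Urine volume, sodium excretion and potassium excretion expressed as fold increase over vehicle-treated controls; n = 5 per group; significance tested against vehicle.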

[2] = Volume of distribution at steady state in rat at 0.5 mg/kg, iv or 1 mg/kg, po; format: ADME, organism-based; details: in vivo, read-out: Vdss
[3] = Clearance in rat at 0.5 mg/kg, iv or 1 mg/kg, po; format: ADME, organism-based; details: in vivo
[4] = biological target: T1, Voltage-gated inwardly rectifying potassium channel KCNH2 (Homo sapiens, UniProt Q12809); test: Inhibition of human ERG after 6 mins by electrophysiological assay
[5] = Dose normalized AUC in rat at 1 mg/kg, po; format: ADME, organism-based; details: in vivo
[6] = biological target: T1, Voltage-gated inwardly rectifying potassium channel KCNH2; test: Displacement of [35S]MK-499 from human ERG
[7] = test system: Rattus norvegicus; test: Natriuretic activity in Sprague-Dawley rat at 1 mg/kg via oral gavage administered 30 mins prior to void induction by loading saline measured upto 4 hrs relative to vehicle treated control; format: functional; summary of the method: as §1
[8] = test system: Rattus norvegicus; test: Kaliuretic activity in Sprague-Dawley rat at 3 mg/kg via oral gavage administered 30 mins prior to void induction by loading saline measured upto 4 hrs relative to vehicle treated control; format: functional; summary of the method: as §1
[9] = Oral bioavailability in rat at 1 mg/kg; format: ADME, organism-based; details: in vivo
[10] = test system: Rattus norvegicus; test: Diuretic activity in Sprague-Dawley rat at 1 mg/kg via oral gavage administered 30 mins prior to void induction by loading saline measured upto 4 hrs relative to vehicle treated control; format: functional; summary of the method: as §1
[11] = test system: Rattus norvegicus; test: Natriuretic activity in Sprague-Dawley rat at 0.3 mg/kg via oral gavage administered 30 mins prior to void induction by loading saline measured upto 4 hrs relative to vehicle treated control; format: functional; summary of the method: as §1
[12] = test system: Rattus norvegicus; test: Diuretic activity in Sprague-Dawley rat at 3 mg/kg via oral gavage administered 30 mins prior to void induction by loading saline measured upto 4 hrs relative to vehicle treated control; format: functional
Summary of the method: (§2)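 Acute 4 h study in Sprague-Dawley rats after oral dosing, n = 5 per group. Urine volume and sodium and potassium excretion were expressed as fold increase over vehicle-treated animals. Significance was tested versus vehicle (p < 0.05 or p < 0.01).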

[13] = Half life in rat at 0.5 mg/kg, iv or 1 mg/kg, po; format: ADME, organism-based; details: in vivo
[14] = test system: Rattus norvegicus; test: Kaliuretic activity in Sprague-Dawley rat at 0.3 mg/kg via oral gavage administered 30 mins prior to void induction by loading saline measured upto 4 hrs relative to vehicle treated control; format: functional; summary of the method: as §1
[15] = test system: Rattus norvegicus; test: Natriuretic activity in Sprague-Dawley rat at 3 mg/kg via oral gavage administered 30 mins prior to void induction by loading saline measured upto 4 hrs relative to vehicle treated control; format: functional
Summary of the method: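 Acute 4 h diuresis/natriuresis study in SD rats given a single oral dose, n = 5 per group. Urinary sodium output is expressed as fold increase over vehicle-treated animals, with significance tested against vehicle.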

[16] = test system: Rattus norvegicus; test: Kaliuretic activity in Sprague-Dawley rat at 1 mg/kg via oral gavage administered 30 mins prior to void induction by loading saline measured upto 4 hrs relative to vehicle treated control; format: functional; summary of the method: as §1
[17] = biological target: T2, ATP-sensitive inward rectifier potassium channel 1 (Homo sapiens, UniProt P48048); test: Inhibition of ROMK (unknown origin) after 30 mins by 86Rb+ efflux assay
T2 sequence (P48048 whole entry): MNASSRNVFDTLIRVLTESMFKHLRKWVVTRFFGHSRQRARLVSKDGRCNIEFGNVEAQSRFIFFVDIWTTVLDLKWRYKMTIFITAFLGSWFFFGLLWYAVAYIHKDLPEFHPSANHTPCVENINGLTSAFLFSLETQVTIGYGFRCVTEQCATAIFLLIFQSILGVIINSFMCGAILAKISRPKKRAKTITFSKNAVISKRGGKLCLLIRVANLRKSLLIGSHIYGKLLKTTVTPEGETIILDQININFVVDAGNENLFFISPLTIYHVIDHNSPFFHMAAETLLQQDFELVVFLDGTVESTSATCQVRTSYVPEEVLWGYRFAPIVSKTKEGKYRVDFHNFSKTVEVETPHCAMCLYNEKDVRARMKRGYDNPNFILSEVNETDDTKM

[18] = organism: Homo sapiens; test: Selectivity ratio of IC50 for human ERG to IC50 for ROMK (unknown origin)
[19] = test system: Rattus norvegicus; test: Diuretic activity in Sprague-Dawley rat at 10 mg/kg via oral gavage administered 30 mins prior to void induction by loading saline measured upto 4 hrs relative to vehicle treated control; format: functional; summary of the method: as §2
[20] = test system: Rattus norvegicus; test: Natriuretic activity in Sprague-Dawley rat at 10 mg/kg via oral gavage administered 30 mins prior to void induction by loading saline measured upto 4 hrs relative to vehicle treated control; format: functional; summary of the method: as §2
[21] = Oral bioavailability in rat at 2 mg/kg; format: ADME, organism-based; details: in vivo
Summary of the method: (§3)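 Rats dosed once at 1 mg/kg IV and, separately, 2 mg/kg PO, with n = 3. Derived parameters were plasma clearance, Vdss, dose-normalized oral AUC (μM·h·kg/mg), half-life, and oral bioavailability (F%).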

[22] = Dose normalized AUC in rat at 2 mg/kg, po; format: ADME, organism-based; details: in vivo; summary of the method: as §3
[23] = Clearance in rat at 1 mg/kg, iv or 2 mg/kg, po; format: ADME, organism-based; details: in vivo; summary of the method: as §3
[24] = Volume of distribution at steady state in rat at 1 mg/kg, iv or 2 mg/kg, po; format: ADME, organism-based; details: in vivo, read-out: Vdss; summary of the method: as §3
[25] = Half life in rat at 1 mg/kg, iv or 2 mg/kg, po; format: ADME, organism-based; details: in vivo; summary of the method: as §3
[26] = biological target: T2, ATP-sensitive inward rectifier potassium channel 1; test: Inhibition of ROMK (unknown origin) expressed in CHO cells after 6 mins by electrophysiological assay; format: cell-based
[27] = organism: Homo sapiens; test: Selectivity ratio of IC50 for human ERG to IC50 for ROMK (unknown origin) expressed in CHO cells by electrophysiological assay; format: cell-based
Summary of the method: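 Both channels were tested in electrophysiology (EP) assays. The ratio is the hERG EP IC50 divided by the ROMK EP IC50.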

[28] = test system: Rattus norvegicus; test: Kaliuretic activity in Sprague-Dawley rat administered via oral gavage 30 mins prior to void induction by loading saline measured upto 4 hrs relative to vehicle treated control; format: functional; summary of the method: as §2
[29] = test system: Rattus norvegicus; test: Antihypertensive activity in spontaneously hypertensive rat assessed as reduction in systolic blood pressure at 25 mg/kg via oral gavage qd administered for 4 days measured on day 4 by telemetry (reference value: 2.5 +/- 2.2 mmHg); format: functional

T1 sequence (Q12809 whole entry): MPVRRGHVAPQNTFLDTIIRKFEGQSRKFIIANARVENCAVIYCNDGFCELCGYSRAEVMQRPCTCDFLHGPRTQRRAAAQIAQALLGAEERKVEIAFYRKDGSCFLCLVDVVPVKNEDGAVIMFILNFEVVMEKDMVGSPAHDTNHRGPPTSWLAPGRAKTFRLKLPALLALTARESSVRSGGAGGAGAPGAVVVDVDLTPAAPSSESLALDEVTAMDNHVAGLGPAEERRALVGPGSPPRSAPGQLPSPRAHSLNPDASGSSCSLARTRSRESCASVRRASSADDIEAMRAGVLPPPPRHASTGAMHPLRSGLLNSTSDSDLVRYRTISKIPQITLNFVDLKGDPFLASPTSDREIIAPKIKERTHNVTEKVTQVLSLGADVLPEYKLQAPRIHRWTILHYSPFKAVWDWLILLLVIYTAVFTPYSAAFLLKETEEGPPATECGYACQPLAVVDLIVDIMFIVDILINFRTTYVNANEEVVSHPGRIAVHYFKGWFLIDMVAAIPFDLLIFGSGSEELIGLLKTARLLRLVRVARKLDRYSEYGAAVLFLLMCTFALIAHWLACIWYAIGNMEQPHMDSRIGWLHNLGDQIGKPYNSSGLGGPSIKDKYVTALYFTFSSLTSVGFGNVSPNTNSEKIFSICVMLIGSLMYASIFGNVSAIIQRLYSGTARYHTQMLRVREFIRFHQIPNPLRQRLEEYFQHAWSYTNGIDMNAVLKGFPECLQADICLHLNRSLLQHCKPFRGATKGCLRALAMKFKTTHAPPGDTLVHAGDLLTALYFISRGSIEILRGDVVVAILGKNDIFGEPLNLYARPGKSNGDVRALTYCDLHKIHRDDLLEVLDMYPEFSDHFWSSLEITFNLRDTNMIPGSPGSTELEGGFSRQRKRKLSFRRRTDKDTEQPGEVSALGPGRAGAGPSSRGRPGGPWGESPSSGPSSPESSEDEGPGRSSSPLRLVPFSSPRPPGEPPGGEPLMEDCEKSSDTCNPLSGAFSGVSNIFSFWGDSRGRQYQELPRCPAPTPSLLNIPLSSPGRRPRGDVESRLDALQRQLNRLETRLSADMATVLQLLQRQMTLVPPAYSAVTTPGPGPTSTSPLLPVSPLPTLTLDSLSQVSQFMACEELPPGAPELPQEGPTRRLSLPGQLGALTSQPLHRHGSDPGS

With Cc1c([C@H](O)CN2CCN(C[C@@H](O)c3ccc4c(c3C)COC4=O)CC2)ccc2c1COC2=O the “fold change (FC)” value [1] was 1.3, the Vd [2] was 5.8 L/kg and the clearance [3] was 82 mL/min/kg. It also gave a pIC50 [4] of 4.66, an AUC/dose [5] of 0.13 µM·kg·h/mg and a pIC50 [6] of 4.33. For the same compound, the “fold change (FC)” value [7] was 1.5, the “fold change (FC)” value [8] was 0.9 and the bioavailability [9] was 45%. The “fold change (FC)” value [10] was 1.6, the “fold change (FC)” value [11] was 1.4 and the “fold change (FC)” value [12] was 1.9. For the same compound, the half-life [13] was 51.6 min, the “fold change (FC)” value [14] was 1.1 and the “fold change (FC)” value [15] was 2.2. The “fold change (FC)” value [16] was 1.

Work on Cc1c([C@H](O)CN2CCN(C[C@H](O)c3ccc4c(c3C)COC4=O)CC2)ccc2c1COC2=O yielded a Vd [2] of 4.5 L/kg, a clearance [3] of 54 mL/min/kg and a pIC50 [4] of under 4.52. For the same compound, the AUC/dose [5] was 0.3 µM·kg·h/mg, the pIC50 [6] was 4.00 and the “fold change (FC)” value [7] was 3.7. For the same compound, the “fold change (FC)” value [8] was 1.1, the bioavailability [9] was 44% and the “fold change (FC)” value [10] was 3.5. For the same compound, the “fold change (FC)” value [12] was 4.5, the half-life [13] was 84 min and the “fold change (FC)” value [15] was 4.1. The “fold change (FC)” value [16] was 1.3.

Cc1c(CCN2CCN(CC(O)c3ccc4c(c3C)COC4=O)CC2)ccc2c1COC2=O (centres undefined) gave a pIC50 [17] of 7.47.

Cc1c(C(O)CN2CCN(C(=O)Cc3ccc(-n4cnnn4)cc3)CC2)ccc2c1COC2=O (centres undefined) gave a pIC50 [6] of 4.00, a Ratio IC50 [18] of 200 and a pIC50 [17] of 6.29.

In the case of Cc1c(C(C)CN2CCN(C(=O)Cc3ccc(-n4cnnn4)cc3)CC2)ccc2c1COC2=O (centres undefined), the pIC50 [6] was 4.22, the Ratio IC50 [18] was 380 and the pIC50 [17] was 6.80.

With Cc1c(CCN2CCN(CCc3ccc4c(c3C)COC4=O)CC2)ccc2c1COC2=O the pIC50 [6] was 5.52 and the Ratio IC50 [18] was 39.

For Cc1c(C(O)CN2CCN(CC(O)c3ccc4c(c3C)COC4=O)CC2)ccc2c1COC2=O (centres undefined), the pIC50 [4] was 4.55, the pIC50 [6] was 4.64 and the “fold change (FC)” value [12] was 6.7. For the same compound, the “fold change (FC)” value [19] was 6.8, the “fold change (FC)” value [20] was 9.5 and the “fold change (FC)” value [15] was 9.4.

Compound Cc1c(C(F)CN2CCN(C(=O)Cc3ccc(-n4cnnn4)cc3)CC2)ccc2c1COC2=O (centres undefined) has a bioavailability [21] of 36%, a pIC50 [6] of 4.17 and an AUC/dose [22] of 0.23 µM·h. For the same compound, the clearance [23] was 58 mL/min/kg, the Vd [24] was 1.4 L/kg and the Ratio IC50 [18] was 1000. It also gave a pIC50 [17] of 7.16 and a half-life [25] of 21 min.

For Cc1c(C(F)CN2CCN(CC(F)c3ccc4c(c3C)COC4=O)CC2)ccc2c1COC2=O (centres undefined), the pIC50 [26] was 6.93, the pIC50 [4] was under 4.05 and the pIC50 [6] was 4.40. The Ratio IC50 [27] was over 770, the “fold change (FC)” value [12] was 1.6 and the “fold change (FC)” value [19] was 3. The Ratio IC50 [18] was 420, the pIC50 [17] was 7.02 and the “fold change (FC)” value [20] was 3. For the same compound, the “fold change (FC)” value [15] was 1.7.

In the case of NS(=O)(=O)c1cc2c(cc1Cl)NCNS2(=O)=O [HYDROCHLOROTHIAZIDE], the “fold change (FC)” value [28] was 2 and the Activity [29] was 15 mmHg.

Source: ChEMBL document CHEMBL4425169 (ACS Med Chem Lett, 2016)
